Rows were chosen to be rich in hits. Some 4.6% of all compounds tested hit in one or more screens of this group.
M18AAP inhibitor = PfM18AAP inhibitors, malaria aminopeptidase, primary screen, biochemical, QFRET, recombinant enzyme; H-Glu-NHMec fluorogenic cleavage; inhibition, % at 7.35 µM; actives 1.2% (n = 290,000);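 active means inhibition above the campaign mean inhibition over all tested compounds plus 3 SD, cut at about 28% in these data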
HDAC3 inh = HDAC3 deacetylase inhibitors, primary screen, biochemical, fluorescence, cell-free homogeneous; recombinant HDAC3, fluorogenic peptide/trypsin coupled; inhibition, % at 8.3 µM; actives 0.15% (n = 320,000); in the data active means inhibition above about 26%, passing the limit was not always enough; inconclusive means no clear call, values can overlap the other calls
UCH37 inh = inhibitors of human UCH37 deubiquitinase, primary screen, biochemical, Ub-AMC cleavage, fluorescence. Ubiquitin carboxyl-terminal hydrolase isozyme L5 (Homo sapiens), Q9Y5K5. inhibition, % (test concentration not listed). AID 588478, 2011. purified proteasome/UCH37. actives 0.33% (n = 330,000);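 active means mean inhibition over replicate wells above about 20%, limit read from the data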
Target sequence (Q9Y5K5 whole entry, looked up): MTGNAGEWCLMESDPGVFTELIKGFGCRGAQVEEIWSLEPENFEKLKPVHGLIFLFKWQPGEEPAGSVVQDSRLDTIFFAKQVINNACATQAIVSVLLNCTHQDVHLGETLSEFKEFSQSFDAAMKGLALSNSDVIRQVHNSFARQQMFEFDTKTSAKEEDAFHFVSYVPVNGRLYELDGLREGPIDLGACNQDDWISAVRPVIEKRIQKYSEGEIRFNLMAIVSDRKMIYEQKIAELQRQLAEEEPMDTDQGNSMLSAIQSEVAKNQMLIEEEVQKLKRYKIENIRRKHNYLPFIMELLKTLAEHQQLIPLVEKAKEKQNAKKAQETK
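system = Proteasome-associated human UCH37 deubiquitinase | amount = 0.15 nM proteasome as dispensed | medium = pH 7.4 Tris-HCl (50 mM) with ovalbumin, ATP-MgCl2, DTT | incubation = 30 min preincubation with enzyme, 25 min cleavage at room temperature | detection = AMC fluorescence 355/460 nm | read-out basis = percent inhibition | controls = no-proteasome and no-compound wells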
Rtt109 HAT inh = inhibitors of C. albicans Rtt109/Vps75 HAT, primary screen, biochemical, ThioGlo CoA-SH fluorescence, plate reader; Histone acetyltransferase RTT109 (Candida albicans (strain SC5314 / ATCC MYA-2876)), …; purified Rtt109/Vps75, 4 h; inhibition, % at 34.9 µM; actives 0.16% (n = 330,000); AID 540336, 2011;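 active means inhibition of at least 50% in every replicate; inconclusive means best replicate reaches 50% inhibition but some replicates fall short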
FAS-TE inh = FAS thioesterase domain inhibitors, primary screen, biochemical, fluorescence intensity, uHTS | Fatty acid synthase (Homo sapiens), P49327 | recombinant FAS-TE, OMFH fluorogenic substrate, fluorescence endpoint | inhibition, % at 15 µM | actives 0.67% (n = 360,000) | AID 602261, 2012;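 active means compounds whose normalised, plate-corrected inhibition of enzyme fluorescence in the single-dose primary screen is 50% or more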
ALR inh = inhibitors of human ALR sulfhydryl oxidase, primary screen, biochemical, H2O2 detection, HRP-luminol luminescence, single point. FAD-linked sulfhydryl oxidase ALR (Homo sapiens), P55789. purified ALR, DTT oxidation. inhibition, % (no concentration beside the values). actives 3.8% (n = 290,000). AID 485317, 2010;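 active means mean replicate inhibition above about 79%, with every replicate also reaching it, limit read from the data; inconclusive means only one of the two criteria met; inactive means mean below limit and not every replicate reaching it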
Target sequence (P55789 whole entry, looked up): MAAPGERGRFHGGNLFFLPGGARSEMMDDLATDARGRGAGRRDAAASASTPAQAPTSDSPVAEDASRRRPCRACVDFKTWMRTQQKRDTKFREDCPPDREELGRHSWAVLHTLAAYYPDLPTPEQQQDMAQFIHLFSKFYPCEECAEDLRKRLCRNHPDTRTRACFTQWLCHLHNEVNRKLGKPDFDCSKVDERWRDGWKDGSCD
Numbers stand for hits.

COc1ccc(-c2n[nH]c(=S)n2CC(C)C)cc1 was read as M18AAP inhibitor inactive, HDAC3 inh inactive, UCH37 inh inactive, Rtt109 HAT inh inactive, FAS-TE inh inactive and ALR inh 88.
Screening N=C1C(c2nc3ccccc3s2)=C(O)CN1Cc1ccco1 returned M18AAP inhibitor inactive, HDAC3 inh inactive, UCH37 inh inactive, Rtt109 HAT inh inactive, FAS-TE inh inactive and ALR inh 98.
Screening COc1cc(OC)cc(-c2n[nH]c(=S)n2-c2ccc3c(c2)OCCO3)c1 returned M18AAP inhibitor inactive, HDAC3 inh inactive, UCH37 inh inactive, Rtt109 HAT inh inactive, FAS-TE inh inactive and ALR inh inactive.
Screening NC(=S)N/N=C/c1ccc(-c2ccccc2)o1 returned M18AAP inhibitor inactive, HDAC3 inh inactive, Rtt109 HAT inh inactive, FAS-TE inh inactive and ALR inh 98.
Screening COc1ccc(-c2csc(NC3=NCCCCC3)n2)cc1 returned M18AAP inhibitor inactive, HDAC3 inh inactive, UCH37 inh inactive, Rtt109 HAT inh inactive, FAS-TE inh inactive and ALR inh 98.
`CCC(C)(C)n1nnnc1C(c1ccc2ncccc2c1)N1CCN(c2ccc(O)cc2)CC1` (stereo unspecified) gave M18AAP inhibitor 31, HDAC3 inh inactive, UCH37 inh inactive, Rtt109 HAT inh inactive, FAS-TE inh inactive and ALR inh 100.
Screening CC(=O)Nc1ccc(S(=O)(=O)N(C)CC(=O)NN=Cc2ccc(C(=O)O)cc2)cc1 returned UCH37 inh inactive.
Screening COc1cc(C=NN2CCN(C3c4ccccc4-c4ccccc43)CC2)ccc1O returned UCH37 inh inactive.
Cc1c(Cc2ccccc2)c(=O)oc2cc(OCc3nn[nH]n3)ccc12 was read as M18AAP inhibitor inactive, HDAC3 inh inactive, UCH37 inh inactive, Rtt109 HAT inh inactive, FAS-TE inh inactive and ALR inh 98.
Cc1cccc(NC(=O)CCC(=O)NN=Cc2cc([N+](=O)[O-])ccc2O)c1 was read as UCH37 inh inactive.
Nc1nc(SCC(=O)c2cc3ccccc3o2)n[nH]1 was read as M18AAP inhibitor inactive, HDAC3 inh inconclusive, UCH37 inh inactive, FAS-TE inh inactive and ALR inh 97.9.
COc1ccc(OCC(=O)NN=C(C)c2cccs2)cc1 was read as UCH37 inh inactive.
For Cc1nc2sc(-c3ccccc3)cc2c(=O)n1N=CN(C)C the results were UCH37 inh inactive.
For O=C1c2cccc3cccc(c23)C(=O)N1N=Cc1ccc(O)cc1O the results were UCH37 inh inactive.
CCOC(=O)c1cnc2ccc(C)cc2c1Nc1ccc(N2CCOCC2)cc1 was read as M18AAP inhibitor inactive, HDAC3 inh inactive, UCH37 inh inactive, Rtt109 HAT inh inactive, FAS-TE inh inactive and ALR inh 98.
`O=C(NN=Cc1cccs1)c1cccc(NC(=O)c2ccccc2Cl)c1` gave UCH37 inh inactive.
COc1cccc(N2CCN(C(=O)c3[nH]c(C)c(C(C)=O)c3C)CC2)c1 was read as M18AAP inhibitor inactive, HDAC3 inh inactive, UCH37 inh inactive, Rtt109 HAT inh inactive, FAS-TE inh inactive and ALR inh inactive.
Screening O=C(Cn1c(=O)n(-c2ccccc2)c(=O)c2sccc21)NCc1ccccc1 returned M18AAP inhibitor inactive, HDAC3 inh inactive, UCH37 inh inactive, Rtt109 HAT inh inactive and FAS-TE inh inactive.
`Cc1ccc(-c2nc(CS(=O)(=O)CC(=O)N3CCOCC3)c(C)o2)cc1` gave M18AAP inhibitor inactive, HDAC3 inh inactive, UCH37 inh inactive, Rtt109 HAT inh inactive, FAS-TE inh inactive and ALR inh inactive.
`CC(=O)Nc1ccc(OCC(O)CN2CCN(c3ccc(F)cc3)CC2)cc1` (stereo unspecified) gave M18AAP inhibitor inactive, HDAC3 inh inactive, UCH37 inh inactive, Rtt109 HAT inh inactive, FAS-TE inh inactive and ALR inh 98.
`COc1cccc(N2CCC(N3CCN(C)C(CCO)C3)CC2)c1` (stereo unspecified) gave M18AAP inhibitor inactive, HDAC3 inh inactive, UCH37 inh inactive, Rtt109 HAT inh inactive, FAS-TE inh inactive and ALR inh 94.
For O=C(/C=C/c1ccc([N+](=O)[O-])cc1)N(c1ccccn1)C1CCCCC1 the results were M18AAP inhibitor 43, HDAC3 inh inactive, UCH37 inh inactive, Rtt109 HAT inh inactive and FAS-TE inh inactive.
`Cc1ccc(C(=O)/C=C/NNC(=O)c2ccccc2)cc1` gave UCH37 inh inactive.
`O=C1CC(Nc2ccc(N3CCOCC3)cc2)C(=O)N1c1ccccc1` (stereo unspecified) gave M18AAP inhibitor inactive, HDAC3 inh inactive, UCH37 inh inactive, Rtt109 HAT inh inactive, FAS-TE inh inactive and ALR inh 98.9.
For ON=C1CCC/C1=C\c1ccco1 the results were UCH37 inh inactive.
N#CC1=C(N)NC(=S)C(C(N)=O)C1c1ccc(Cl)cc1Cl (stereo unspecified) was read as M18AAP inhibitor 30, HDAC3 inh inactive, UCH37 inh inactive, Rtt109 HAT inh inactive, FAS-TE inh inactive and ALR inh inactive.
For Nc1cc(OC(=O)c2ccco2)nn1S(=O)(=O)c1ccc(F)cc1 the results were M18AAP inhibitor inactive, HDAC3 inh 85, UCH37 inh inactive, Rtt109 HAT inh inactive, FAS-TE inh inactive and ALR inh 98.
`O=C(O)C1CCN(C(=O)CSc2nc3ccccc3s2)CC1` gave M18AAP inhibitor inactive, HDAC3 inh inactive, UCH37 inh inactive, Rtt109 HAT inh inactive, FAS-TE inh inactive and ALR inh inactive.
Screening Cc1ccc(C)c(Sc2ccc(NC(=O)CCl)cc2)c1 returned M18AAP inhibitor inactive, HDAC3 inh inactive, UCH37 inh inactive and ALR inh 86.
`CC(Oc1cccc2cccnc12)C(=O)NN=Cc1ccccc1` (stereo unspecified) gave UCH37 inh inactive.
COc1ccc(OC)c(S(=O)(=O)Nc2ccccc2O)c1 was read as HDAC3 inh inactive, UCH37 inh inactive, Rtt109 HAT inh inactive, FAS-TE inh inactive and ALR inh 99.
For CCOc1cc(C=NNC(N)=O)cc(Br)c1OCc1ccccc1F the results were UCH37 inh inactive.
`COc1ccccc1N(C(=O)c1snc(C(N)=O)c1N)C(C(=O)NC1CCCCC1)c1cccc(OC)c1OC` (stereo unspecified) gave M18AAP inhibitor inactive, HDAC3 inh inactive, UCH37 inh inactive, Rtt109 HAT inh 53 and FAS-TE inh inactive.

Compound activity (PubChem BioAssay)
